The test system of data set [1] is Mus musculus. Put plainly: Analgesic activity in intraperitoneally dosed mouse chronic constriction injury model of neuropathic pain. The data set is classed as functional. The conditions noted are these: ip.
For data set [2], the system named is Mus musculus. In words: Analgesic activity in intraperitoneally dosed mouse chronic constriction injury model of neuropathic pain assessed as time of peak protection. The data set is classed as functional.
Data set [3] deals with T1, Adenosine receptor A1 (Homo sapiens) (UniProt P30542).
T1 sequence (whole entry): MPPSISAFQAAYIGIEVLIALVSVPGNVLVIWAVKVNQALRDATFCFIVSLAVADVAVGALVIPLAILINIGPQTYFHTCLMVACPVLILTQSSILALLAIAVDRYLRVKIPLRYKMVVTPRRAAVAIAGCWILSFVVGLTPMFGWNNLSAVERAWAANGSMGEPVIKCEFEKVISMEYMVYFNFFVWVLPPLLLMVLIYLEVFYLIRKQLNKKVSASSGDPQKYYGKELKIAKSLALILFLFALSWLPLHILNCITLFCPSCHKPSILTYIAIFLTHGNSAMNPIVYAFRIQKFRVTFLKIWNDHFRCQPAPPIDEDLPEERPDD
In words: Displacement of [3H]N6-R-phenylisopropyladenosine from human adenosine A1 receptor expressed in CHO cell membranes at 10 uM. The gist of the method:
(§1)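 Radioligand binding at the human receptor subtypes. Nonspecific binding was defined with adenosine 5′-N-ethyluronamide (10 μM). Ki values came from displacement curves, mean ± SEM, n = 3 unless noted. Single-point data were expressed as % inhibition of binding at 10 μM.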
In general terms: Loss of bound radioactivity is the signal in a displacement assay; it reports binding, not function.

The target of data set [4] is Adenosine receptor A2a (Homo sapiens) (UniProt P29274). In words: Displacement of [3H]2-[p-(2-carboxyethyl)phenyl-ethylamino]-5'-Nethylcarboxamidoadenosine from human adenosine A2A receptor expressed in HEK293 cell membranes at 10 uM. The gist of the method: as §1
Data set [5] concerns the target T2, Adenosine receptor A3 (Homo sapiens, UniProt P0DMS8).
T2 sequence (P0DMS8 whole entry): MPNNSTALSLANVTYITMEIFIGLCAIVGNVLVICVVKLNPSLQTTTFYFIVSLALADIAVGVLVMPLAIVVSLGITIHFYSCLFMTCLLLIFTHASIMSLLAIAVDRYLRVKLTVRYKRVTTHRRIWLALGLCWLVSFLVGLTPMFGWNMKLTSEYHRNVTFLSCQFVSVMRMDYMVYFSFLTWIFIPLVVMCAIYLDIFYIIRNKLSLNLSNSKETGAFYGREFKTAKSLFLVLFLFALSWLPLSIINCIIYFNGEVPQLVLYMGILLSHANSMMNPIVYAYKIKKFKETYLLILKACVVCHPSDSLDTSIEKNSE
In words: Displacement of [125I]N6-(4-amino-3-iodobenzyl)adenosine-5'-N-methyluronamide from human adenosine A3 receptor expressed in CHO cell membranes.

For data set [6], the target named is T3, Adenosine receptor A2b (Homo sapiens) (UniProt P29275).
T3 sequence (whole entry): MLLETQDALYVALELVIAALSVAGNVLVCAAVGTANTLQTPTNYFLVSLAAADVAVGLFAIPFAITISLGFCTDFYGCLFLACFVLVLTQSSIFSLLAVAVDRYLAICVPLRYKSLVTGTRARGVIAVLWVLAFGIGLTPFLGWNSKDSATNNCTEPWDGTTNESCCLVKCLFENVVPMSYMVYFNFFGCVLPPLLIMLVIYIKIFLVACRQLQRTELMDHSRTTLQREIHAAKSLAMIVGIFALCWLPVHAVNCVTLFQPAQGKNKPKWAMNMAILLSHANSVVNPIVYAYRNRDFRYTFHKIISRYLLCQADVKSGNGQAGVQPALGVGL
In words: Displacement of [3H]MRS1754 from human adenosine A2B receptor expressed in HEK293 cell membranes at 10 uM.

In data set [7] the target is T4, Adenosine receptor A3 (Mus musculus, UniProt Q61618).
T4 sequence (Q61618 whole entry): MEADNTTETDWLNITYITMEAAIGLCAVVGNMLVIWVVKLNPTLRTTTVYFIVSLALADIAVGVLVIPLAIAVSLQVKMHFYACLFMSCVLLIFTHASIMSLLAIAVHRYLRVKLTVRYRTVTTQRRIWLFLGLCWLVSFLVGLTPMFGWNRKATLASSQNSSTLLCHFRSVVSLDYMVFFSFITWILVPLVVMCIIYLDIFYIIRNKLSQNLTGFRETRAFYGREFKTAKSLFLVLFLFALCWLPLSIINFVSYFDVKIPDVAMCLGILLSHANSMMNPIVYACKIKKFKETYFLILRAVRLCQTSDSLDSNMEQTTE
In words: Binding affinity to mouse adenosine A3 receptor expressed in HEK293 cell membranes. The gist of the method: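 Radioligand binding used membranes of HEK293 cells expressing the mouse or the canine A3 receptor.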

The target of data set [8] is T5, Adenosine receptor A3 (Canis lupus familiaris, UniProt Q28309).
T5 sequence (Q28309 whole entry): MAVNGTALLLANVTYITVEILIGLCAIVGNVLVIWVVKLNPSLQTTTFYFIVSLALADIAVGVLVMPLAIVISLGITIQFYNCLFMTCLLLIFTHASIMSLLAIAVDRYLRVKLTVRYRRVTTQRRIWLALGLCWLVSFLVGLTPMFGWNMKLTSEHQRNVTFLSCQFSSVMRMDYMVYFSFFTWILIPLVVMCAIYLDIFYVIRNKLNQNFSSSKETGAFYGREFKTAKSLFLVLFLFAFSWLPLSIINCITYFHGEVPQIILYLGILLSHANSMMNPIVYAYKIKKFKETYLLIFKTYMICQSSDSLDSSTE
Put plainly: Binding affinity to canine adenosine A3 receptor expressed in HEK293 cell membranes. The conditions noted are these: read-out: Ki. The gist of the method: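 Radioligand binding used membranes of HEK293 cells expressing the mouse or the canine A3 receptor. Affinities were given as Ki in nM, mean ± SEM, n = 3.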

The target in data set [9] is 5-hydroxytryptamine receptor 2B (Homo sapiens, UniProt P41595). In words: Binding affinity to 5HT2B receptor (unknown origin). The conditions noted are these: read-out: Ki.
Data set [10] addresses T2, Adenosine receptor A3. In words: Agonist activity at human adenosine A3 receptor expressed in CHO cells assessed as inhibition of cAMP production. The format is functional, cell-based. Put shortly:
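Read-out was inhibition of cyclic AMP production in membranes prepared from CHO cells expressing the human A3 receptor. The value is an EC50 with full agonism assessed.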
(Cyclic AMP is a second messenger, typically raised through Gs and lowered through Gi signalling.)

Data set [11] has as its system Mus musculus. In words: Analgesic activity in mouse chronic constriction injury model of neuropathic pain assessed as protection of ipsilateral hind paw mechanoallodynia of sciatic nerve at 0.3 to 30 umol/kg administered through oral gavage at point of peak pain on day 7 relative to control measured at 1 hr. The data set is classed as functional. The gist of the method: (§2)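 Mice had sciatic nerve chronic constriction injury. Compound was given by oral gavage on day 7, at peak pain. Mechanoallodynia was scored on the ipsilateral and contralateral hind paws at the 1 h and 3 h time points, as % protection. n = 4 per group, some n = 3.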

The test system of data set [12] is Mus musculus. Put plainly: Analgesic activity in mouse chronic constriction injury model of neuropathic pain assessed as protection of ipsilateral hind paw mechanoallodynia of sciatic nerve at 0.3 to 30 umol/kg administered through oral gavage at point of peak pain on day 7 measured at 3 hrs. The format is functional. The gist of the method: as §2
The subject of data set [13] is Mus musculus. Put plainly: Analgesic activity in mouse chronic constriction injury model of neuropathic pain assessed as time of peak protection at 0.3 to 30 umol/kg administered through oral gavage at point of peak pain on day 7. The data set is classed as functional. The gist of the method:
as §2

In data set [14] the test system is Mus musculus. In words: Analgesic activity in mouse chronic constriction injury model of neuropathic pain assessed as time duration protection hind paw mechanoallodynia of sciatic nerve at 3 umol/kg administered through oral gavage at point of peak pain on day 7. The data set is classed as functional. Put shortly: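 In CCI mice, 3 μmol/kg was given p.o. on day 7. The time course of protection against hind paw mechanoallodynia was followed, n = 4. Data were mean ± SEM, analysed by two-tailed two-way ANOVA with Bonferroni comparisons versus day 0.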

The test system of data set [15] is Mus musculus. In words: Effect on contralateral side hind paw in mouse chronic constriction injury model of neuropathic pain at 0.3 to 30 umol/kg administered through oral gavage at point of peak pain on day 7. The format is ADME, organism-based. The conditions noted are these: in vivo. Put shortly:
as §2

Chain of 5-hydroxytryptamine receptor 2B (P41595 whole entry): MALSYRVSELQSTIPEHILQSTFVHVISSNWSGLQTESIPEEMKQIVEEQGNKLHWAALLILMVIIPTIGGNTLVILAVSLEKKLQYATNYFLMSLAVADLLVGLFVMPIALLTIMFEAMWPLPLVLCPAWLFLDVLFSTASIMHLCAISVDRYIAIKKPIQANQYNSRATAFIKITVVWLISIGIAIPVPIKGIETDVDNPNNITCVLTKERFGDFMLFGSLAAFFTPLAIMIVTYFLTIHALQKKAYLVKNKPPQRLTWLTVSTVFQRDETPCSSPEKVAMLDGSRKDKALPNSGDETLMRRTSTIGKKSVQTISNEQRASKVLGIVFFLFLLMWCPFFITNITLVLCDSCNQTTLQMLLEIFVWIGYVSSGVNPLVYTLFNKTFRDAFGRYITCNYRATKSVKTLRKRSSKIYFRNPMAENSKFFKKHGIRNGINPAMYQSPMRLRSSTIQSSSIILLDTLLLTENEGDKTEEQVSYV
Chain of Adenosine receptor A2a (Homo sapiens) (P29274 whole entry): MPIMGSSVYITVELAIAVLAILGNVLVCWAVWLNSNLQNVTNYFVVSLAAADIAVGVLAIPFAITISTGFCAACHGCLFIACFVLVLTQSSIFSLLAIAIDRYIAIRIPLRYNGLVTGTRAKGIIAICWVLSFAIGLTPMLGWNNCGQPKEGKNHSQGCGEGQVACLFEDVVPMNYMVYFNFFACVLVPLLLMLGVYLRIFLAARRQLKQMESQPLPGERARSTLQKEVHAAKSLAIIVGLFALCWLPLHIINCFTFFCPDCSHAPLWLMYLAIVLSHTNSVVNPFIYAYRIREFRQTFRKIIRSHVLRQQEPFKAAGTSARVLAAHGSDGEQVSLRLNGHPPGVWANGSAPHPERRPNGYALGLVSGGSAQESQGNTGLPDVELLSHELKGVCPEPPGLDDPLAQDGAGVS

Regarding `NCC1(CC(=O)O)CCCCC1` [GABAPENTIN], in data set [1], the ED50 (commonly the dose at which the effect has come halfway, by size or by number of responders) was 140 µmol/kg. Further, the Time in data set [2] was 1 h.
With `CCNc1cc(C#Cc2ccc(Cl)s2)nc2c1ncn2[C@H]1[C@H](O)[C@H](O)[C@]2(C(=O)NC)C[C@H]12`, the inhibition (as a rule, the percentage by which the read-out fell short of the control) is 10% in [3], 0% in [4] and 17% in [6]. Moreover, the Ki (as a rule, a measure of affinity in units of concentration, obtained from inhibition or displacement) is 1.7 nM in data set [5], 16 nM in [7], 49 nM in data set [8] and 2500 nM in data set [9]. The EC50 (usually the concentration needed to bring the measured effect to its halfway point) in [10] came to 1.5 nM. The Emax (as a rule, the greatest response seen or fitted, relative to the assay's reference) in [11] came out at 93%. The results for the Activity in [12] and in [15] were 84% and “Non-toxic”, respectively. The Time worked out at 1 h in data set [13] and 5 h in data set [14].

The values are drawn from ChEMBL document CHEMBL3612017, “Rigidified A3 Adenosine Receptor Agonists: 1-Deazaadenine Modification Maintains High in Vivo Efficacy” (ACS Med Chem Lett, 2015).
